Laboratory results reported in ChEMBL document CHEMBL3352664 (Bioorg Med Chem, 2014).
pIC50: −log10 of the molar value. Active and inactive are the calls of the source. The calls are words filed in the database; no cut-off is given here.

Assays:
Plasmodium falciparum [1] = assay: Antiplasmodial activity against chloroquine-sensitive Plasmodium falciparum 3D7 by Malaria SYBR Green I-nucleic acid staining based fluorescence assay; assay type: functional, organism-based
Outline: (§1)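 SYBR Green I fluorescence assay (MSF). DMSO stock at 5 mg/mL, two-fold serial dilutions in RPMI-1640-FBS, tested in duplicate wells. Parasitized erythrocytes (0.8% parasitaemia, 1.0% cell suspension) incubated 72 h at 37 °C under 5% CO2. Lysis buffer with SYBR Green I added, 1 h at 37 °C. Fluorescence read at 485/530 nm.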

[2] = Selectivity index, ratio of CC50 for african green monkey Vero cells to IC50 for chloroquine-sensitive Plasmodium falciparum; assay type: functional
Plasmodium falciparum [3] = assay: Antiplasmodial activity against chloroquine-resistant Plasmodium falciparum K1 by Malaria SYBR Green I-nucleic acid staining based fluorescence assay; assay type: functional, organism-based; outline: as §1
[4] = Binding affinity to hematin in 40% aqueous DMSO and 20 mM HEPES buffer at pH 7.5 at 25 degC
Heme = assay: Binding affinity to heme assessed as inhibition of 1-oleoyl-rac-glycerol-induced beta-hematin polymerization by UV spectrophotometry
Plasmodium falciparum [5] = assay: Resistance index, ratio of IC50 for chloroquine-resistant Plasmodium falciparum K1 to IC50 for chloroquine-sensitive Plasmodium falciparum 3D7; assay type: functional
Outline: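 Resistance index computed as IC50 (K1) / IC50 (3D7). Both IC50s come from the 72 h SYBR Green I fluorescence assay on P. falciparum-infected erythrocytes, run with two-fold serial dilutions in duplicate wells.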

Plasmodium yoelii [6] = assay: Antimalarial activity against chloroquine-resistant Plasmodium yoelii N-67infected in Swiss Albino mouse assessed as mouse survival on day 28 at 20 mg/kg, po once daily for 4 days measured on day 4 post infection; assay type: functional, organism-based; set-up: dose 20 mg/kg
Outline: (§2)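 Reference arm in the N-67 P. yoelii Swiss albino mouse model. 1 × 10^6 parasitized RBC given on day 0, five mice per group, oral dosing once daily. Parasitaemia from thin blood smears every four days; % suppression from the group mean vs untreated controls. Survival and cure (no parasitaemia) followed to day 28.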

Plasmodium yoelii [7] = assay: Antimalarial activity against chloroquine-resistant Plasmodium yoelii N-67infected in Swiss Albino mouse assessed as mouse cured on day 28 at 20 mg/kg, po once daily for 4 days measured on day 4 post infection; assay type: functional, organism-based; set-up: dose 20 mg/kg; outline: as §2
Plasmodium yoelii [8] = assay: Antimalarial activity against chloroquine-resistant Plasmodium yoelii N-67infected in Swiss Albino mouse assessed as suppression of parasitemia at 20 mg/kg, po once daily for 4 days measured on day 4 post infection; assay type: functional; conditions: N-67, 96 h; outline: as §2
Plasmodium yoelii [9] = assay: Antimalarial activity against chloroquine-resistant Plasmodium yoelii N-67infected in Swiss Albino mouse assessed as mouse survival on day 28 at 100 mg/kg, po once daily for 7 days measured on day 4 post infection; assay type: functional, organism-based; set-up: dose 100 mg/kg
Outline: (§3)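 P. yoelii N-67 (innately CQ-resistant) infection in Swiss albino mice (22 ± 2 g), 1 × 10^6 parasitized RBC on day 0. Groups of five dosed orally once daily from day 0, 100 mg/kg/day as aqueous suspension with a few drops of Tween 80. Parasitaemia read from thin blood smears every four days. % suppression uses the group mean vs untreated controls. Survival and cure (no parasitaemia) tracked to day 28.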

Plasmodium yoelii [10] = assay: Antimalarial activity against chloroquine-resistant Plasmodium yoelii N-67infected in Swiss Albino mouse assessed as suppression of parasitemia at 100 mg/kg, po once daily for 7 days measured on day 4 post infection; assay type: functional; outline: as §3
Plasmodium yoelii [11] = assay: Antimalarial activity against chloroquine-resistant Plasmodium yoelii N-67infected in Swiss Albino mouse assessed as mouse cured on day 28 at 100 mg/kg, po once daily for 7 days measured on day 4 post infection; assay type: functional, organism-based; set-up: dose 100 mg/kg; outline: as §3
Plasmodium yoelii [12] = assay: Antimalarial activity against chloroquine-resistant Plasmodium yoelii N-67infected in Swiss Albino mouse assessed as mouse cured on day 28 at 100 mg/kg, po once daily for 4 days measured on day 4 post infection; assay type: functional, organism-based; set-up: dose 100 mg/kg; outline: as §3
Plasmodium yoelii [13] = assay: Antimalarial activity against chloroquine-resistant Plasmodium yoelii N-67infected in Swiss Albino mouse assessed as mouse survival on day 28 at 100 mg/kg, po once daily for 4 days measured on day 4 post infection; assay type: functional, organism-based; set-up: dose 100 mg/kg; outline: as §3
Plasmodium yoelii [14] = assay: Antimalarial activity against chloroquine-resistant Plasmodium yoelii N-67infected in Swiss Albino mouse assessed as suppression of parasitemia at 100 mg/kg, po once daily for 4 days measured on day 4 post infection; assay type: functional; conditions: N-67, 96 h; outline: as §3

Row | SMILES | pIC50 (Plasmodium falciparum [1]) | Selectivity Index [2] | pIC50 (Plasmodium falciparum [3]) | log K [4] | pIC50 (Heme) | Ratio IC50 (Plasmodium falciparum [5]) | Activity (Plasmodium yoelii [6]) | Activity (Plasmodium yoelii [7]) | inhibition in vivo at 20 mg/kg (Plasmodium yoelii [8]) | Activity (Plasmodium yoelii [9]) | inhibition in vivo at 100 mg/kg (Plasmodium yoelii [10]) | Activity (Plasmodium yoelii [11]) | Activity (Plasmodium yoelii [12]) | Activity (Plasmodium yoelii [13]) | inhibition in vivo at 100 mg/kg (Plasmodium yoelii [14])
1 | CCN(C)CCC[C@@H](C)Nc1ccnc2cc(Cl)ccc12 | 8.11 | 15838 | 6.54 | 3.63 | 3.85 | 36.92 | – | – | – | – | – | – | – | – | –
2 | CCN(CC)CCCC(C)Nc1ccnc2cc(Cl)ccc12 (racemic) [CHLOROQUINE] | – | – | – | – | – | – | Active | inactive | 99% | – | – | – | – | – | –
3 | CCCCCCCCN(CCCCCCCC)CCC[C@H](C)Nc1ccnc2cc(Cl)ccc12 | 7.02 | 103.94 | 8.10 | 5.58 | 3.70 | 0.084 | – | – | – | inactive | 14.5% | inactive | – | – | –
4 | C[C@H](CCCNC(C)(C)C)Nc1ccnc2cc(Cl)ccc12 | 8.33 | 24459 | < 5.81 | 5.71 | 3.77 | >335 | – | – | – | – | – | – | – | – | –
5 | C[C@@H](CCCNC(C)(C)C)Nc1ccnc2cc(Cl)ccc12 | 7.48 | 7100 | < 5.81 | 5.04 | 3.82 | >47.43 | – | – | – | – | – | – | – | – | –
6 | C[C@@H](CCCN1CCCCC1)Nc1ccnc2cc(Cl)ccc12 | 7.83 | 20154 | 6.92 | 5.4 | 3.82 | 8.09 | – | – | – | – | – | – | – | – | –
7 | C[C@@H](CCCN1CCN(C)CC1)Nc1ccnc2cc(Cl)ccc12 | 7.85 | 14744 | 7.66 | 4.73 | 3.85 | 1.53 | – | – | – | Active | 100% | – | – | – | –
8 | C[C@H](CCCN1CCOCC1)Nc1ccnc2cc(Cl)ccc12 | 7.55 | 4186 | 6.98 | 5.69 | 3.82 | 3.76 | – | – | – | – | – | – | – | – | –
9 | C[C@H](CCCN(C)C)Nc1ccnc2cc(Cl)ccc12 | 8.22 | 28483 | 6.69 | 5.77 | 3.72 | 33.74 | – | – | – | – | – | – | – | – | –
10 | CCN(CC)CCC[C@H](C)Nc1ccnc2cc(Cl)ccc12 | – | – | – | – | – | – | – | – | – | – | 100% | inactive | – | – | –
11 | CCCCCCCCN(CCCCCCCC)CCC[C@@H](C)Nc1ccnc2cc(Cl)ccc12 | 7.10 | 44.28 | 6.90 | 5.02 | 3.72 | 1.6 | – | – | – | inactive | 9.5% | inactive | – | – | –
12 | CCN(CC)CCC[C@@H](C)Nc1ccnc2cc(Cl)ccc12 [(R)-CHLOROQUINE] | – | – | – | – | – | – | – | – | – | – | 100% | inactive | – | – | –
13 | C[C@H](CCCN1CCCCC1)Nc1ccnc2cc(Cl)ccc12 | 7.28 | 4257 | 6.27 | 7.19 | 3.89 | 10.13 | – | – | – | – | – | – | – | – | –
14 | C[C@H](CCCN1CCN(C)CC1)Nc1ccnc2cc(Cl)ccc12 | 8.16 | 18245 | 6.98 | 5.53 | 3.74 | 15.2 | – | – | – | Active | 100% | – | – | – | –
15 | CCN(C)CCC[C@H](C)Nc1ccnc2cc(Cl)ccc12 | 7.91 | 26389 | 6.59 | 5.61 | 3.82 | 20.85 | – | – | – | – | – | – | – | – | –
16 | C[C@@H](CCCN1CCOCC1)Nc1ccnc2cc(Cl)ccc12 | 7.85 | 19256 | 7.25 | 6 | 3.72 | 4.05 | – | – | – | – | – | – | inactive | Active | 99.6%
17 | C[C@@H](CCCN1CCCC1)Nc1ccnc2cc(Cl)ccc12 | 7.80 | 1469 | 7.22 | 5.19 | 3.74 | 3.83 | – | – | – | – | 100% | inactive | – | – | –
18 | C[C@@H](CCCN(C)C)Nc1ccnc2cc(Cl)ccc12 | 7.77 | 12483 | 6.45 | 4.95 | 3.82 | 20.88 | – | – | – | – | – | – | – | – | –
19 | C[C@H](CCCN1CCCC1)Nc1ccnc2cc(Cl)ccc12 | 7.99 | 14140 | 6.90 | 6.02 | 3.85 | 12.23 | – | – | – | inactive | 100% | inactive | – | – | –
